Source: publication PMC4002067 (Journal of Medicinal Chemistry, 2014)
Blank lines part the entries; values can stand above or below the compound they belong to.

Tests used:
SIRT1 [1] = biological target: T1, SIRT1 (Homo sapiens, UniProt Q96EB6); assay: SIRT-Glo enzyme inhibition assay, SIRT1; assay type: biochemical; settings: for selectivity for SIRT1 (over SIRT2): from IC50 values
T1 sequence (Q96EB6 1-747): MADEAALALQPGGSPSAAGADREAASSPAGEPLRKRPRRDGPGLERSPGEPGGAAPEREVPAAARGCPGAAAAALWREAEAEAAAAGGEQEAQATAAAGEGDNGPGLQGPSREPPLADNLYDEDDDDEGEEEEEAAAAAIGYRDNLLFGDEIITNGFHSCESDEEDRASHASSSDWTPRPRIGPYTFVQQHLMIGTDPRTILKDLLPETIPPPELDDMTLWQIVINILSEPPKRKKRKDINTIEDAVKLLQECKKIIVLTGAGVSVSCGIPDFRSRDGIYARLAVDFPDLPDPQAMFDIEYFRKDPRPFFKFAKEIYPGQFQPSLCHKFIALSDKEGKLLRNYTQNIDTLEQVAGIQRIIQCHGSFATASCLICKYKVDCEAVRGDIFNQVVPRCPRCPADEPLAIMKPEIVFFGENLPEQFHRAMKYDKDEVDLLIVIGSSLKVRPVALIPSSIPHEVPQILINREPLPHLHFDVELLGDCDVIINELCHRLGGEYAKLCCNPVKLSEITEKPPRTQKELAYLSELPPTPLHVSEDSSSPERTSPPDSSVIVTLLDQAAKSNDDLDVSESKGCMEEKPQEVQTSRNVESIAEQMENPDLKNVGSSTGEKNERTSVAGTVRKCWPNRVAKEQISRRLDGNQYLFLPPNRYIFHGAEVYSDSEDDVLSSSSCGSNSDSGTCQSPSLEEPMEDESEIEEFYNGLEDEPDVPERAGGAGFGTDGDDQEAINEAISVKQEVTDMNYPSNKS

[2] = system: SIRT2-mediated deacetylation of α-tubulin in NCI-H460 cells; assay: α-tubulin acetylation by Western blot; assay type: cell-based, human; settings: 4 h treatment
[3] = Cytotoxicity in nontransformed B-cell lines; assay type: cell-based; settings: human, nontransformed EBV-immortalized B-cell lines B1 and B2
Summary of the method: (§1)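 Cells grown under standard conditions and treated in 96-well format with test compound in DMSO (final DMSO 0.25%) or DMSO control for 72 h. Viability was read as luminescence with CellTiterGlo. Assays were run in triplicate, and values are averages of two independent experiments.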

[4] = system: lymphoma and epithelial cancer cell lines; assay: Cytotoxicity across lymphoma and epithelial cancer cell lines; assay type: cell-based; settings: 72 h, read-out: cytotoxicity IC50 range
Summary of the method: as §1

SIRT2 = biological target: T2, SIRT2 (Homo sapiens, UniProt Q8IXJ6); assay: SIRT-Glo enzyme inhibition assay, SIRT2; assay type: biochemical; settings: 50 μM compound
T2 sequence (Q8IXJ6 1-389): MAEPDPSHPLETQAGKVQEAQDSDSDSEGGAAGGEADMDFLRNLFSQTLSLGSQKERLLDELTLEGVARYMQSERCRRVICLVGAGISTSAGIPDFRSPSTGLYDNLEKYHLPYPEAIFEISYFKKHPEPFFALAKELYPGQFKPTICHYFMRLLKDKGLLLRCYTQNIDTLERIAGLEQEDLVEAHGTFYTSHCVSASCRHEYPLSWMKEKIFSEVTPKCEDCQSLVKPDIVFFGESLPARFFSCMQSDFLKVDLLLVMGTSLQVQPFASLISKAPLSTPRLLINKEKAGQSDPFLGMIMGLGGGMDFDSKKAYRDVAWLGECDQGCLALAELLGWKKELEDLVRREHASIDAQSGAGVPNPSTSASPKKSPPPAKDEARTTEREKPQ

SIRT3 = biological target: T3, SIRT3 (Homo sapiens, UniProt Q9NTG7); assay: SIRT-Glo enzyme inhibition assay, SIRT3; assay type: biochemical; settings: 50 μM compound
T3 sequence (Q9NTG7 1-399): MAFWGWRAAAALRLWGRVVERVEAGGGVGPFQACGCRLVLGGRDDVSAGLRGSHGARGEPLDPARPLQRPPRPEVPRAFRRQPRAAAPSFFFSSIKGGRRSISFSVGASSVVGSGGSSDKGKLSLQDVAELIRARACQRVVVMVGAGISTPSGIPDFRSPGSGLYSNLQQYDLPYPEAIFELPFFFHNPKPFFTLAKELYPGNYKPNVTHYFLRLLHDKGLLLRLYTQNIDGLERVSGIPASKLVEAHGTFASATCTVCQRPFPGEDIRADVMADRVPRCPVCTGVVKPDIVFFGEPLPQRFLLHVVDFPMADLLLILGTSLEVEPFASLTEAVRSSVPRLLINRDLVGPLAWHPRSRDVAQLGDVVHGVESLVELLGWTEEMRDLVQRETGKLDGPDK

[5] = drawback stated in the introduction; cited from earlier work
SIRT1 [6] = biological target: T1, SIRT1; assay: Saturation transfer difference; assay type: binding; settings: 1.5 μM SIRT1, 200 μM compound, naphthalene numbering

Compound: Cc1ccc(-c2[nH][nH]c(=O)c2Cc2c(O)ccc3cc(Br)ccc23)cc1 [compound 14, 4-[(6-Bromo-2-hydroxynaphthalen-1-yl)methyl]-5-(4-methylphenyl)-2,3-dihydro-1H-pyrazol-3-one]
selectivity for SIRT1 (over SIRT2) (SIRT1 [1]): greater than 5 fold

Compound: Cc1ccc(-c2[nH]oc(=O)c2Cc2c(O)ccc3cc(Br)ccc23)cc1 [compound 24, 4-[(6-Bromo-2-hydroxynaphthalen-1-yl)methyl]-3-(4-methylphenyl)-2,5-dihydro-1,2-oxazol-5-one]
α-tubulin acetylation [2]: rapid and robust dose-dependent increase in α-tubulin acetylation | IC50 at 72 h [3]: 22 to 28 µM | IC50 [4]: 3 to 7 µM | selectivity for SIRT1 (over SIRT2) (SIRT1 [1]): 7.8 fold

Compound: O=c1[nH]c(=S)[nH]c(-c2ccccc2)c1Cc1c(O)ccc2ccccc12 [compound 1, 5-[(2-hydroxy-1-naphthyl)methyl]-6-phenyl-2-thioxo-2,3-dihydro-4(1H)-pyrimidinone]
solubility [5]: poor solubility

Compound: Cc1ccc(-c2[nH][nH]c(=O)c2Cc2c(O)ccc3nc(Cl)ccc23)cc1 [compound 20, 4-[(2-Chloro-6-hydroxyquinolin-5-yl)methyl]-5-(4-methylphenyl)-2,3-dihydro-1H-pyrazol-3-one]
relative STD signal intensity, C-7 proton (SIRT1 [6]): 100%

The next lines start with the values.

SIRT2 (% inh) (SIRT2): 24% | SIRT1 (% inh) (SIRT1 [1]; 50 μM compound): 27% | SIRT3 (% inh) (SIRT3): 32%
Compound: 4-[(2-Chloro-6-hydroxy-4-methylquinolin-5-yl)methyl]-5-(4-methylphenyl)-2,3-dihydro-1H-pyrazol-3-one [compound 22]

selectivity for SIRT1 (over SIRT2) (SIRT1 [1]): > 3 fold
Compound: CC(C)c1ccc(-c2[nH][nH]c(=O)c2Cc2c(O)ccc3nc(Cl)ccc23)cc1 [compound 23, 4-[(2-Chloro-6-hydroxyquinolin-5-yl)methyl]-5-[4-(propan-2-yl)phenyl]-2,3-dihydro-1H-pyrazol-3-one]
